Key:
[1] = molecular target: T1, Ectonucleotide pyrophosphatase/phosphodiesterase family member 3 (Homo sapiens) (UniProt O14638); experiment: Activity of human NPP3 expressed in COS7 cells assessed as production of p-nitrophenol using Ap5A as the substrate at 100 uM after 30 mins by malachite green reagent method; assay type: cell-based; details: COS-7
T1 sequence (whole entry): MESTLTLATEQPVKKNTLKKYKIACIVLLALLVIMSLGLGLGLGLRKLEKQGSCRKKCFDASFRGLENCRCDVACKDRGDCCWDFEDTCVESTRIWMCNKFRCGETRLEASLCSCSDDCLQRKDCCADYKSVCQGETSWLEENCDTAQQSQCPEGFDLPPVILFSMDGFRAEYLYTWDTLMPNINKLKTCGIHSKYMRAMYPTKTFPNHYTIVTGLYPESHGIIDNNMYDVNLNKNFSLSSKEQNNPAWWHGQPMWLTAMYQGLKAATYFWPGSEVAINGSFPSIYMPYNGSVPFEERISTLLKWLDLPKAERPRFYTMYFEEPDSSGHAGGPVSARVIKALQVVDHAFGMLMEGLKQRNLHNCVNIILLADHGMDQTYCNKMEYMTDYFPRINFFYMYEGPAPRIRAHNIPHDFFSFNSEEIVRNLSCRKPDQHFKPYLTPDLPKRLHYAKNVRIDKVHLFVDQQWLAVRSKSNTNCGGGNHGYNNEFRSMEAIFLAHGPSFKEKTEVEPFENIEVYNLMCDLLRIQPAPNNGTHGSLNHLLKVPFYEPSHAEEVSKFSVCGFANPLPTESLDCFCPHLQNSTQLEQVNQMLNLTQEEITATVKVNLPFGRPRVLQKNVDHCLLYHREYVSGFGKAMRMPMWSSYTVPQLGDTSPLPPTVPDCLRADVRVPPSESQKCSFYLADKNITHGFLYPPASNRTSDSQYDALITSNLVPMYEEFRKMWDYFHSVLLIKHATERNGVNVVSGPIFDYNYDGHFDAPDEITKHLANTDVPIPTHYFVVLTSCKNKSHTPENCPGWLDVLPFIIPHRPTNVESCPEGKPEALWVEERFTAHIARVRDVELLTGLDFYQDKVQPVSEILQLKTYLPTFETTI

[2] = molecular target: T2, Ectonucleoside triphosphate diphosphohydrolase 2 (Homo sapiens) (UniProt Q9Y5L3); experiment: Inhibition of human NTPDase2 expressed in COS7 cells assessed as amount of inorganic phosphate released using ATP as the substrate at 100 uM after 15 mins by malachite green reagent method; assay type: cell-based; details: COS-7
T2 sequence (whole entry): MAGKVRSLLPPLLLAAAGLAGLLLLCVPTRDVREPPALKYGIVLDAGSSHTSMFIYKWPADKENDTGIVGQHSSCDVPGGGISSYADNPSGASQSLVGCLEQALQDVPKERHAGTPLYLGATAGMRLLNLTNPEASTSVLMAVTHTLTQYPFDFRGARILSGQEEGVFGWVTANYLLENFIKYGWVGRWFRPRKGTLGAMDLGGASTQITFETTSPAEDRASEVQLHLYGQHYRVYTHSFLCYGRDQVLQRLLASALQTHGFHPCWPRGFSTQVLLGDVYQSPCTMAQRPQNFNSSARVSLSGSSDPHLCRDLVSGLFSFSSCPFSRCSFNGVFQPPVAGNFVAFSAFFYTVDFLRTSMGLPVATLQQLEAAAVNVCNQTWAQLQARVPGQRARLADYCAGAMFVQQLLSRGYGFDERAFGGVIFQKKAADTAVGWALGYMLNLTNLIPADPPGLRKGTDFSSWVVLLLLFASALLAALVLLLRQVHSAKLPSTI
Method in brief: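 Protein extracts of transfected COS-7 cells (ecto-5'-nucleotidase: 100 μM AMP substrate; NTPDases: 100 μM ATP) were preincubated 3 min at 37 °C in Tris-Ringer pH 7.3 with inhibitor at 100 μM final. After 15 min, malachite green stop; Pi read at 630 nm. Activity given as % of substrate-only control. Mean ± SD of three experiments in triplicate.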

[3] = molecular target: T3, Ectonucleotide pyrophosphatase/phosphodiesterase family member 1 (Homo sapiens) (UniProt P22413); experiment: Inhibition of human NPP1 expressed in COS7 cells assessed as production of p-nitrophenol using pnp-TMP as the substrate at 100 uM after 15 mins […]; assay type: cell-based; details: COS-7
T3 sequence (whole entry): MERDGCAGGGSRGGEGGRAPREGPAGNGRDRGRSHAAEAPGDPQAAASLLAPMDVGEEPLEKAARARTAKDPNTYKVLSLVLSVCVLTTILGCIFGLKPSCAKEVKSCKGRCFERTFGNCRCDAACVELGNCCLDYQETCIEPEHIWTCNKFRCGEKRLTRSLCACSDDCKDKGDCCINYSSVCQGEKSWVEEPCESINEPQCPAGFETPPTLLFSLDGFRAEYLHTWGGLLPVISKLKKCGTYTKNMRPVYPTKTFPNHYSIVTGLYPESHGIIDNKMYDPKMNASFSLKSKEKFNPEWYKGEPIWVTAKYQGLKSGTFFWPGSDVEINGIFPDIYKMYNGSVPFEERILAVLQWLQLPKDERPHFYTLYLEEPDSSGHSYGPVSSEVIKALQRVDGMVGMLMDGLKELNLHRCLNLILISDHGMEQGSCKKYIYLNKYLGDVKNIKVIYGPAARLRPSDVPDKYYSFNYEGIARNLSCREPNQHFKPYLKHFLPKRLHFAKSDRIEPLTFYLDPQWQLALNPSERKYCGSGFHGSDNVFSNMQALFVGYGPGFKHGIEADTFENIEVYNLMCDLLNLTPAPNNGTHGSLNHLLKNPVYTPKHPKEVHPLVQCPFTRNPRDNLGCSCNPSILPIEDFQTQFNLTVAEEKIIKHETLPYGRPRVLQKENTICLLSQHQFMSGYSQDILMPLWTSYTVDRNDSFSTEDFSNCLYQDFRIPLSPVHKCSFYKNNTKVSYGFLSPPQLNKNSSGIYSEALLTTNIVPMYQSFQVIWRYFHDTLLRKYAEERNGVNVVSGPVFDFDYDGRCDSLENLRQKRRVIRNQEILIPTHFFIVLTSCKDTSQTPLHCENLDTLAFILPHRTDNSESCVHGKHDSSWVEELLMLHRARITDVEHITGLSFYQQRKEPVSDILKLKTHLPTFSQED
Method in brief: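 Human NPP1, NPP2 (membrane lysate or conditioned medium for the secreted form) or NPP3 from transfected COS-7 cells, preincubated 3 min at 37 °C in 50 mM Tris pH 8.5 buffer with CaCl2, NaCl and KCl. Substrate and inhibitor both at 100 μM final. pnp-TMP: p-nitrophenol read at 405 nm at 15 min. ATP or Ap5A: stopped at 30 min with perchloric acid, then HPLC. Results as % residual activity versus control; three to six experiments in triplicate.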

[4] = molecular target: T4, Ectonucleotide pyrophosphatase/phosphodiesterase family member 1 (Homo sapiens, UniProt P22413); experiment: Inhibition of human NPP1 expressed in COS7 cells assessed as production of p-nitrophenol using pnp-TMP as the substrate after 15 mins […]; assay type: cell-based, COS-7
T4 sequence (P22413 whole entry): T3 sequence (whole entry)
Method in brief: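 Human NPP1 COS-7 extract in Tris pH 8.5 buffer at 37 °C with pnp-TMP; p-nitrophenol read at 405 nm after 15 min. […] Values from Dixon and Cornish-Bowden plots of three independent experiments in triplicate.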

| Activity [1] [%] | inhibition [2] [%] | inhibition [3] [%] | IC50 [4] [µM] | Ki [4] [µM] | Compound |
| --- | --- | --- | --- | --- | --- |
| 5.5 | 10 | > 90 | 50 | 51 | Nc1ncnc2c1ncn2[C@H]1C[C@H](O)[C@@H](COP(=O)(O)CP(=O)(O)OP(=O)(O)CP(=O)(O)OC[C@H]2O[C@@H](n3cnc4c(N)ncnc43)C[C@@H]2O)O1 |
| 12 | 10 | > 90 | 63 | 20 | BP(=O)(OP(=O)(O)CP(=O)(O)OC[C@H]1O[C@@H](n2cnc3c(N)ncnc32)[C@H](O)[C@@H]1O)OP(=O)(O)CP(=O)(O)OC[C@H]1O[C@@H](n2cnc3c(N)ncnc32)[C@H](O)[C@@H]1O |
| 5.5 | 10 | > 90 | 13 | 9 | BP(=O)(OP(=O)(O)CP(=O)(O)OC[C@H]1O[C@@H](n2cnc3c(N)ncnc32)C[C@@H]1O)OP(=O)(O)CP(=O)(O)OC[C@H]1O[C@@H](n2cnc3c(N)ncnc32)C[C@@H]1O |
| 11 | 10 | > 90 | 33 | 13 | Nc1ncnc2c1ncn2[C@@H]1O[C@H](COP(=O)(O)CP(=O)(O)OP(=O)(O)CP(=O)(O)OC[C@H]2O[C@@H](n3cnc4c(N)ncnc43)[C@H](O)[C@@H]2O)[C@@H](O)[C@H]1O |
